Screening data (PubChem)
The list is not random: actives were taken first. Their share in the collection is about 2%.
T cell modulator = modulators of CD8 T cell-vesicle binding, primary screen, mouse 2C CD8+ T cells, flow cytometry; response (vesicle binding), % at 7 µM; 330,000 compounds, 0.068% hits; 2C CD8+ T cell-vesicle binding; active compounds read low; AID 2052, 2009;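 active = response, share of CD8 T cells binding vesicles, and their 90th percentile fluorescence all below set limits, cut at about 80% in these data, passing the limit was not always enough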;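 also: values below 100% mean blocked vesicle binding to the CD8+ T cells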
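Material: 2C TCR transgenic mouse naive CD8+ T cells, MACS-purified. Also added: QL9-charged Drosophila Ld/ICAM-1/B7-1 vesicles. Timing: binding 1.5 h at 37 °C. Measured by: high-throughput flow cytometry with anti-B7-1 and anti-CD8 staining. Read-out: percent CD8+ FL2 mean versus row control. Controls: Unloaded micro-vesicles (low), QL9 vesicles with 0.7% DMSO (high).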
NR2E3 ag-1 = inhibitors of NR2E3-RetCOR corepressor binding, primary screen, NR2E3 agonist project, biochemical, TR-FRET, GST-NR2E3, biotin-RetCOR; Photoreceptor-specific nuclear receptor (Homo sapiens), Q9Y5X4; 1536-well; inhibition of corepressor binding, % at 4.78 µM; 320,000 compounds, 0.12% hits;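 active = percent inhibition above the cutoff of mean plus 3 SD of all tested compounds, set per screening campaign, cut at about 20% in these data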
Target sequence (Q9Y5X4 whole entry, looked up): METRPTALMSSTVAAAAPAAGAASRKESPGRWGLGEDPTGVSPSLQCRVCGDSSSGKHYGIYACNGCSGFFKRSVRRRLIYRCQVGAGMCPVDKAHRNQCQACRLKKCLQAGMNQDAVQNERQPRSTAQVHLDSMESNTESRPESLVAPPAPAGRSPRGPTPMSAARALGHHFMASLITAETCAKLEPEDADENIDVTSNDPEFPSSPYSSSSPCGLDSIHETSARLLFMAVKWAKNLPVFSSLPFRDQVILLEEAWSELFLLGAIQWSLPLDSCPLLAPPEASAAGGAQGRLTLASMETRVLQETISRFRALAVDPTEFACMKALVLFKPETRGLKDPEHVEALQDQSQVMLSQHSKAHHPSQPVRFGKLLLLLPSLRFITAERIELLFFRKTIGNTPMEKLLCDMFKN
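Format: 1536-well format; test system: GST-NR2E3 and biotin-RetCOR proteins; read-out basis: percent inhibition of TR-FRET ratio; timing: 5 h incubation at 4 °C; detection: time-resolved FRET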
NR2E3 ag-2 = NR2E3 agonists in two-hybrid cells, primary screen, cell-based, luminescence, CHO-S, Gal4-NCOR/VP16-NR2E3. inhibition of corepressor binding, % at 3.98 µM. 360,000 compounds, 0.35% hits. luciferase. Photoreceptor-specific nuclear receptor (Homo sapiens), Q9Y5X4;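 active = inhibition above the mean of all tested compounds plus 3 SD, cut at about 70% in these data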;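 also: higher means lower luciferase signal from less NR2E3 corepressor binding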
FXN GAA850 act = FXN promoter activators, primary screen, cell-based, luciferase luminescence, HEK293 lucGAA850. 360,000 compounds, 0.56% hits. AID 540364, 2011. activation, % at 6 µM. HEK293 lucGAA850 FXN promoter luciferase reporter, 24 h; percent of 10 µM SAHA response;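 active = activation above the average of all compounds screened plus 3 SD, cutoff fixed separately per campaign, cut at about 7.5% in these data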
Myeloid diff 2 = induction of myeloid progenitor differentiation, primary screen, cell-based, flow cytometry, MLPCN library; calls only at 10 µM; 360,000 compounds, 1% hits; ER-HoxA9 myeloid progenitors, lysozyme-GFP differentiation;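 active = normalized GFP-positive differentiation at or above the plate's own cutoff, the solvent-only control mean plus 3 SD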;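 also: cells exposed to compound for four days before flow analysis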
GAA30 counter = GAA30 FXN promoter activators, confirmation, counter-screen for GAA850 frataxin promoter activator project, cell-based, luminescence, HEK293, lucGAA30, triplicate; HEK293 lucGAA30 FXN promoter luciferase, 24 h; DMSO = 0%, 5 µM ipriflavone = 100%; 1,900 compounds, 66% hits; shares compounds with FXN GAA850 act; activation, % at 6 µM;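 active = mean activation above the mean of solvent-only control wells plus 3 SD, cut at about 22% in these data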;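 also: counterscreen of GAA850 promoter hits where activity marks nonselective or luminescence artifacts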
FXN GAA850 conf = FXN GAA850 promoter activators in reporter cells, confirmation, cell-based, luminescence, HEK293 lucGAA850, triplicate; shares compounds with FXN GAA850 act; HEK293 lucGAA850 FXN promoter luciferase reporter, 24 h; 100% = activation by SAHA; activation, % at 6 µM; 1,900 compounds, 86% hits; AID 588351, 2011;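 active = mean activation above a set limit taken from the primary screen, cut at about 8% in these data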
Each line names hits and unclear results; the compound was inactive in the other large screens (follow-up assays come after a bar, where shown).

O=C(N/N=C/c1ccc(O)cc1)Nc1cccc2nsnc12	FXN GAA850 act 10.5 | GAA30 counter 56.9 | FXN GAA850 conf 36.6
CCNc1cc2n(c(=O)n1)CCc1cc(OC)c(OC)cc1-2	FXN GAA850 act 9.9 | GAA30 counter inactive | FXN GAA850 conf inactive
O=C1[C@H]2[C@@H](c3ccc(F)cc3)N3C(=O)N(c4cccc(Cl)c4)C(=O)[C@@]3(Cc3ccccc3)[C@H]2C(=O)N1C1CCCCC1	FXN GAA850 act 9.3 | GAA30 counter inactive | FXN GAA850 conf inactive
O=C(/C=C\c1ccccc1OC(=O)c1ccccc1F)c1cc2ccccc2o1	FXN GAA850 act 10, Myeloid diff 2 inconclusive | GAA30 counter 94 | FXN GAA850 conf 29
Cc1ccccc1NS(=O)(=O)c1ccc2c(c1)CCC(=O)N2	none (no result: T cell modulator, NR2E3 ag-1)
CCCc1cc(=O)oc2cc(C)cc(OC(C)C(=O)NCCN3CCOCC3)c12 (stereo not given)	none
CC1CN(C(=O)CSc2nc(-c3ccc(F)cc3)cs2)CC(C)O1 (stereo not given)	none
COc1ccccc1CCNC(=O)c1c(N)[nH]c(C(=O)c2ccccc2)c1-c1ccc(Br)cc1	none (no result: T cell modulator, NR2E3 ag-1, FXN GAA850 act)
CCOc1ccc(OCC(=O)Nc2cc(Cl)ccc2-n2cncn2)cc1	none (no result: T cell modulator, NR2E3 ag-1)
COc1cccc(-c2csc(N3CCN(C(=O)Nc4ccc(Cl)cc4)CC3)n2)c1	none
COC(=O)c1ccccc1S(=O)(=O)N1CCC(C(=O)N2CCC2)CC1	none
Cc1nc(N)nc(-c2ccccc2O)n1	none
COc1cccc(NC(=O)c2ccc3nc(C)sc3c2)c1	FXN GAA850 act 7.6 | GAA30 counter 120 | FXN GAA850 conf 40
COc1ccc(-c2nn3c(C4CCCCC4)nnc3s2)cc1OC	FXN GAA850 act 13 | GAA30 counter inactive | FXN GAA850 conf 9.7
Cc1ccc2nc(-c3ccc(NS(=O)(=O)c4ccc(F)c(F)c4)cc3)sc2c1	FXN GAA850 act 10.2 | GAA30 counter 108.3 | FXN GAA850 conf 35.1
Cc1nn(C)c(C)c1/C=C/C(=O)O	none
Cc1cc(C)c(S(=O)(=O)Nc2ccc3c4c(cccc24)CC3)c(C)c1	Myeloid diff 2 inconclusive
O=C(CSc1nc(-c2ccc(F)cc2)cs1)N1CCOCC1	FXN GAA850 act 8.1 | GAA30 counter 74 | FXN GAA850 conf 27
C[C@@]12C(=O)N(c3cccc(F)c3)C(=O)N1[C@H](c1ccc(Cl)cc1)[C@@H]1C(=O)N(C3CCCCC3)C(=O)[C@@H]12	FXN GAA850 act 11 | GAA30 counter inactive | FXN GAA850 conf inactive
O=C(O)/C=C/C(=O)NCc1cn(-c2ccccc2)nc1-c1cccc(Br)c1	FXN GAA850 act 8.2 | GAA30 counter 30 | FXN GAA850 conf 13
C=CCn1c2ccccc2c(=O)c2cc(C#Cc3ccccn3)ccc21	FXN GAA850 act 9.0 | GAA30 counter 139.7 | FXN GAA850 conf 44.1
CC1CCN(S(=O)(=O)c2ccc3c(c2)C(=NO)c2cc(S(=O)(=O)N4CCC(C)CC4)ccc2-3)CC1	FXN GAA850 act 11, Myeloid diff 2 inconclusive | GAA30 counter inactive | FXN GAA850 conf 30
Cn1cnnc1SCC(=O)Nc1ncc([N+](=O)[O-])s1	none (no result: NR2E3 ag-1)
CCc1nc2c(OCC(=O)C(C)(C)C)cccn2c1N(C)C(=O)CC(C)C	none (no result: T cell modulator, NR2E3 ag-1)
CCC(CC)c1nnc(NC(=O)CN2C(=O)C3C4C=CC(C4)C3C2=O)s1 (stereo not given)	FXN GAA850 act 9.9 | GAA30 counter inactive | FXN GAA850 conf inactive
CS(=O)(=O)c1ccc(Cl)c(NC(=O)COC(=O)CCCN2C(=O)c3cccc4cccc(c34)C2=O)c1	none
Cc1ccc(-n2c(-c3nn(C)cc3Cl)n[nH]c2=S)cc1	none
Cc1c(CN(C)C)c2c(n1C)C(=O)c1ccc(Br)cc1-2	FXN GAA850 act 10.6 | GAA30 counter inactive | FXN GAA850 conf 17.9
CC[C@@]1(C(=O)OC)N[C@H](CN(C)C(=O)Nc2ccc(F)cc2)[C@@H]2C(=O)N(Cc3ccccc3)C(=O)[C@@H]21	FXN GAA850 act 9.6 (no result: NR2E3 ag-1) | GAA30 counter 38 | FXN GAA850 conf 18
O=c1c(O)c(-c2ccccc2)oc2ccccc12	FXN GAA850 act 8.7 (no result: T cell modulator, NR2E3 ag-1) | GAA30 counter 55 | FXN GAA850 conf 18
O=C1CS(=O)(=O)N(Cc2cccc(F)c2)c2ccc(Br)cc21	none
CC1(Cc2ccccc2OC(F)(F)F)C(=O)Nc2ccc(OC(F)(F)F)cc21 (stereo not given)	none (no result: T cell modulator, NR2E3 ag-1)
N#CC(c1ccccc1)(c1ncc(C(F)(F)F)cc1Cl)N1CCOCC1 (stereo not given)	FXN GAA850 act 11 | GAA30 counter 26 | FXN GAA850 conf 9.1
CN(C)c1nc(OCCNC(=O)COc2ccc(Cl)cc2Cl)nc(N(C)C)n1	FXN GAA850 act 8.3 | GAA30 counter inactive | FXN GAA850 conf inactive
S=C(Nc1cccc(Cl)c1Cl)N1CCC2(CC1)OCCO2	none
CCN(CC(=O)Nc1c(F)cccc1F)C(=O)c1cc(S(=O)(=O)N(CC)CC)ccc1N1CCCCC1	none
Cc1cn([C@H]2C[C@H](O)[C@@H](CCC(=O)NCCc3cccs3)O2)c(=O)[nH]c1=O	none (no result: T cell modulator, NR2E3 ag-1, FXN GAA850 act)
Cn1c(CCN2CCCCC2)nc2cc([N+](=O)[O-])ccc21	FXN GAA850 act 7.7 | GAA30 counter inactive | FXN GAA850 conf 17
Cc1ccc(-c2noc(-c3ccccc3F)n2)cc1	FXN GAA850 act 8.1 | GAA30 counter 135 | FXN GAA850 conf 45
Cc1ccc(CNC(=O)c2cc3c(s2)CS(=O)(=O)C3)cc1	none
CC[C@@]12C(=O)N(c3ccc(C)cc3)C(=O)N1[C@H](c1ccc(Br)cc1)[C@@H]1C(=O)N(C(C)(C)C)C(=O)[C@@H]12	FXN GAA850 act 13 | GAA30 counter 28 | FXN GAA850 conf 10
OC[C@H]1OC(O)[C@H](O)[C@@H]1O (stereo not given in full)	none
CCOC(=O)/C=C/COc1ccccc1[N+](=O)[O-]	FXN GAA850 act 8.3 | GAA30 counter 89 | FXN GAA850 conf 27
Cc1cc(NC(=O)c2ccc3nc(C)sc3c2)no1	FXN GAA850 act 7.7 | GAA30 counter 111 | FXN GAA850 conf 33
CCN(CC)C(=O)CSc1ncnc2sccc12	none
